Reference: ChEMBL document CHEMBL3872285, “Discovery of a Potent, Selective, and Orally Available PI3Kδ Inhibitor for the Treatment of Inflammatory Diseases” (ACS Med Chem Lett, 2017)

Experiments:
[1] = target: PI3-kinase p110-delta/p85-alpha (Homo sapiens, UniProt O00329); assay: Inhibition of full length recombinant human N-terminal His6-tagged PI3K p110delta/human p85alpha expressed in baculovirus infected sf21 cells using PIP2 as substrate preincubated for 30 mins followed by substrate addition by HTRF assay
Chain of PI3-kinase p110-delta/p85-alpha (P27986 whole entry, one chain of several): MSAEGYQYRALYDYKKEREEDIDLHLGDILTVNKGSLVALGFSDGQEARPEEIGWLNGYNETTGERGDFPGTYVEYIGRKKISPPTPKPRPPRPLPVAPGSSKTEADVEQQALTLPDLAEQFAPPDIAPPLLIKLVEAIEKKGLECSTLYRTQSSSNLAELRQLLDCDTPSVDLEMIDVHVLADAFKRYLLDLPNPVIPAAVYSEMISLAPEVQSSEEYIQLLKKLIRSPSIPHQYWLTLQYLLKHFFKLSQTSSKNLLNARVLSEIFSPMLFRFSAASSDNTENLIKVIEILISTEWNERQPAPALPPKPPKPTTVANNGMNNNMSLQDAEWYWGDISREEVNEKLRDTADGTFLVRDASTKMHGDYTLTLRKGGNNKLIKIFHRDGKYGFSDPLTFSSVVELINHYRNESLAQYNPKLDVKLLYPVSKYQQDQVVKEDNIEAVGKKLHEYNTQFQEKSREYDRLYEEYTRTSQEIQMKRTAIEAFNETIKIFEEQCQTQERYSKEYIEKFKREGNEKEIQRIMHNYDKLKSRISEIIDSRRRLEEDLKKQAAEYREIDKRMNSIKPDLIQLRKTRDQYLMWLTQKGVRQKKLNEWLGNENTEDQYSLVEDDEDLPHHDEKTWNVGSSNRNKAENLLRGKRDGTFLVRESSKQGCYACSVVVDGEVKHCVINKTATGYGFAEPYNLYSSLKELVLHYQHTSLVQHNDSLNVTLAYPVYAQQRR

[2] = Drug metabolism in human liver microsomes assessed as disappearance of parent compound at 5 uM after 30 mins in presence of NADPH by UPLC-MS/MS analysis
[3] = Drug metabolism in rat liver microsomes assessed as disappearance of parent compound at 5 uM after 30 mins in presence of NADPH by UPLC-MS/MS analysis
[4] = target: T1, Phosphatidylinositol 4,5-bisphosphate 3-kinase catalytic subunit delta isoform (Homo sapiens, UniProt O00329); assay: Inhibition of PI3Kdelta in human THP1 cells assessed as reduction in MCSF-stimulated akt phosphorylation at Thr308 preincubated for 30 mins followed by MCSF stimulation for 3 mins by ELISA; type: cell-based, THP-1
T1 sequence (O00329 whole entry): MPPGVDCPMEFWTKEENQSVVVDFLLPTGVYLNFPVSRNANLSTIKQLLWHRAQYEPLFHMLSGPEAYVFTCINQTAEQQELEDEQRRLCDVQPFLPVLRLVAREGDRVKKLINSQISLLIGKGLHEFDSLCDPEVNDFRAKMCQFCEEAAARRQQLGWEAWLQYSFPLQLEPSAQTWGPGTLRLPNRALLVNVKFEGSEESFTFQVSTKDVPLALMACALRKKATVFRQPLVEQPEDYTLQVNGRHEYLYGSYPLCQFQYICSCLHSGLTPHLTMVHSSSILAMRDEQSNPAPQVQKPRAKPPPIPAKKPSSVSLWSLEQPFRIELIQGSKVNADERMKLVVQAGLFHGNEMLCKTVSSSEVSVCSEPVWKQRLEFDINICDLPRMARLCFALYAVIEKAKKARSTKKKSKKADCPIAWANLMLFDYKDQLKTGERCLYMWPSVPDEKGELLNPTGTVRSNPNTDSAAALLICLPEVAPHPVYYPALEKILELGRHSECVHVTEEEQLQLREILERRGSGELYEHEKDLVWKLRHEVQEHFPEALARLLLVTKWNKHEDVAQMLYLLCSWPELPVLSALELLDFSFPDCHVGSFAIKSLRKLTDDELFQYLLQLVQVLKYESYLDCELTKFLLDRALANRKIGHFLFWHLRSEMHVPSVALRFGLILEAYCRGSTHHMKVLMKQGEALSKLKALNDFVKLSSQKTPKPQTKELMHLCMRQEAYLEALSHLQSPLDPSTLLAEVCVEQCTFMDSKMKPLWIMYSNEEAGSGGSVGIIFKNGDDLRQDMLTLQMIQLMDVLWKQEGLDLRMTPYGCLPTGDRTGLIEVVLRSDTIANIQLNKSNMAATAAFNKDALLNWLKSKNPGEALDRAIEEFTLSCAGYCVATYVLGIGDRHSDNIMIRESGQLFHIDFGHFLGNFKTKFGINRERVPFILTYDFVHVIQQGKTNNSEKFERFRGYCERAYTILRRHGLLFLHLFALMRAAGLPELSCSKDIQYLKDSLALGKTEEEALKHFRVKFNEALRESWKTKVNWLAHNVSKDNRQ
How it was run: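 THP-1 cells exposed to compound for 30 min, then stimulated with MCSF at EC80 for 3 min; lysates assayed by ELISA for pAkt (Thr308).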

| SMILES | IC50 [1] | metabolised at 0.5 h, 5 µM [2] | metabolised at 0.5 h, 5 µM [3] | IC50 [4] |
| --- | --- | --- | --- | --- |
| Cc1ccn2nc(C(C)n3cnc4c(N)ncnc43)n(-c3ccccc3)c(=O)c12 (centres undefined) | 75 nM |  |  |  |
| N#Cc1c(N)ncnc1N1CC(F)(F)C[C@H]1c1nn2cccc2c(=O)n1-c1ccccc1 | 31 nM | 35% | 30% | 370 nM |
| N#Cc1c(N)ncnc1NC1(c2nn3cccc3c(=O)n2-c2ccccc2)CC1 | 3400 nM |  |  |  |
| Cc1ccccc1-n1c(Cn2cnc3c(N)ncnc32)nn2ccc(C)c2c1=O | 110 nM |  |  |  |
| N#Cc1c(N)ncnc1NC(CC(F)(F)F)c1nn2cccc2c(=O)n1-c1ccccc1 (centres undefined) | 610 nM |  |  | 1600 nM |
| C[C@H](Nc1ncnc(N)c1C#N)c1nn2ccnc2c(=O)n1-c1ccccc1 | 57 nM | 23% | 14% | 210 nM |
| C[C@H](Nc1ncnc(N)c1C#N)c1nn2c(C(F)(F)F)ccc2c(=O)n1-c1ccccc1 | 71 nM |  |  | 380 nM |
| C[C@H](Nc1ncnc(N)c1F)c1nn2cccc2c(=O)n1-c1ccccc1 | 73 nM |  |  | 210 nM |
| C[C@H](Nc1nc(N)nc(N)n1)c1nn2cccc2c(=O)n1-c1ccccc1 | 91 nM | 33% | 25% | 76 nM |
| CC[C@@H](Nc1ncnc2[nH]cnc12)c1nn2cccc2c(=O)n1-c1ccccc1 | 1800 nM | 30% | 32% |  |
| C[C@H](Nc1cc(N)ncn1)c1nn2cccc2c(=O)n1-c1ccccc1 | 1200 nM |  |  |  |
| C[C@H](Nc1ccnc2ccnn12)c1nn2cccc2c(=O)n1-c1ccccc1 | 60 nM | 86% | 100% |  |

Now those with a lower IC50 [1], led by results:

| IC50 [1] | metabolised at 0.5 h, 5 µM [2] | metabolised at 0.5 h, 5 µM [3] | IC50 [4] | SMILES |
| --- | --- | --- | --- | --- |
| 17 nM | 34% | 23% | 51 nM | C[C@H](Nc1ncnc(N)c1C#N)c1nn2cc(F)cc2c(=O)n1-c1ccccc1 |
| 4 nM | 22% | 24% | 11 nM | C[C@H](Nc1ncnc(N)c1C#N)c1nn2c(C#N)ccc2c(=O)n1-c1ccccc1 |
| 11 nM | 32% | 32% | 18 nM | CC[C@H](Nc1ncnc(N)c1C#N)c1nn2cccc2c(=O)n1-c1ccccc1 |
| 4.6 nM | 48% | 46% | 6.6 nM | N#Cc1c(N)ncnc1N1CCC[C@H]1c1nn2cccc2c(=O)n1-c1ccccc1 |
| 8.8 nM | 82% | 54% | 11 nM | Cc1ccc2c(=O)n(-c3ccccc3)c([C@H](C)Nc3ncnc(N)c3C#N)nn12 |
| 4.3 nM | 23% | 7% | 35 nM | C[C@H](Nc1ncnc(N)c1C#N)c1nn2ccc(CO)c2c(=O)n1-c1ccccc1 |
| 9 nM | 58% | 48% | 47 nM | C[C@H](Nc1ncnc2[nH]cc(F)c12)c1nn2cccc2c(=O)n1-c1ccccc1 |
| 10 nM | 30% | 18% | 7 nM | C[C@H](Nc1ncnc2[nH]cnc12)c1nn2cccc2c(=O)n1-c1ccccc1 |
| 12 nM | 43% | 51% |  | C[C@H](Nc1ncnc(N)c1C(F)(F)F)c1nn2cccc2c(=O)n1-c1ccccc1 |
| 25 nM | 49% | 38% |  | CC[C@H](Nc1ncnc2[nH]cnc12)c1nn2cccc2c(=O)n1-c1ccccc1 |
| 1.1 nM | 13% | 9% | 3.8 nM | C[C@H](Nc1ncnc(N)c1C#N)c1nn2ccc(F)c2c(=O)n1-c1ccccc1 |
| 13 nM | 31% | 24% | 51 nM | N#Cc1c(N)ncnc1NC(CO)c1nn2cccc2c(=O)n1-c1ccccc1 (single isomer, unassigned) |
